Measurements collected from several papers.
Each line is one published result; the experiments were not run side by side.
Target: Myosin-IIIb (MYO3B, Homo sapiens, UniProt Q8WXR4)
One construct used (Q8WXR4 1-1341): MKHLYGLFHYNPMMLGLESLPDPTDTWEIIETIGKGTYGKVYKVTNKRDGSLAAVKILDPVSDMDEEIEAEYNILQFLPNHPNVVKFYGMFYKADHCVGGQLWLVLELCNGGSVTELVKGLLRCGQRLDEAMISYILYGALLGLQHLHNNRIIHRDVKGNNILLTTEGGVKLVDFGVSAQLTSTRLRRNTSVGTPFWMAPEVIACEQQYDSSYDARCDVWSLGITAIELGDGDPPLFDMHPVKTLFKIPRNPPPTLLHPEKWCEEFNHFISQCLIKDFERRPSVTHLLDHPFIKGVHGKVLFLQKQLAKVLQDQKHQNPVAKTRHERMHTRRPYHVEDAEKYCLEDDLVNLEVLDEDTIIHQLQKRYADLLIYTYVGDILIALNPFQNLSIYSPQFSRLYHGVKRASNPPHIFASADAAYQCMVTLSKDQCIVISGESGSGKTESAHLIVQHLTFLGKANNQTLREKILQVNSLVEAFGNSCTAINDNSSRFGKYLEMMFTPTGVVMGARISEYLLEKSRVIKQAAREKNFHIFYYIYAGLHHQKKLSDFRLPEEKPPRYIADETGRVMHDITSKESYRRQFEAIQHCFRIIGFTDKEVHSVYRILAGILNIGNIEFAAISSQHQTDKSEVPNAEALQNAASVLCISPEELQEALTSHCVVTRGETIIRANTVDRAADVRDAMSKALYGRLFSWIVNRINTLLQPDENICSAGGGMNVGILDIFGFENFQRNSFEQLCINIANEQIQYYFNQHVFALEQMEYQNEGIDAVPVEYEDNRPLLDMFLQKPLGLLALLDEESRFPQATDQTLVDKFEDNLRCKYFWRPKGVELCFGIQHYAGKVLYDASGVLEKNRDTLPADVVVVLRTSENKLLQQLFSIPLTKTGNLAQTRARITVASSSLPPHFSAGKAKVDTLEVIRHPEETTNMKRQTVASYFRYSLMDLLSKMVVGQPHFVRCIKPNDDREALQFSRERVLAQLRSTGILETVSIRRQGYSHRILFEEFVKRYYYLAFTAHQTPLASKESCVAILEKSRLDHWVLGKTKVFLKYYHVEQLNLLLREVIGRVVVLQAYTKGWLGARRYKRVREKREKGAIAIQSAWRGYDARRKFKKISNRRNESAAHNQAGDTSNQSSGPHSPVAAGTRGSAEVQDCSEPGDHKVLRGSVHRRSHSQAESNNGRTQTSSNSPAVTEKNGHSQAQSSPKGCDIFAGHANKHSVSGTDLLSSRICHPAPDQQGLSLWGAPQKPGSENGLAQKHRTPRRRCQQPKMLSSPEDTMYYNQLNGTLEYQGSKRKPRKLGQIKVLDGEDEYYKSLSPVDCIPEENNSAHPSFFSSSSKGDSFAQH

`O=C(NCC1CCOCC1)c1n[nH]cc1NC(=O)c1c(F)cccc1F` has a remaining binding of 100% (binding; competition with immobilised ligand; 1 µM).
With `FC(F)(F)c1ccc2c(c1)nc(-c1cccnc1)n2C1CC1` the remaining binding was 67% (cell-free assay; competition with immobilised ligand; 1 µM).
`CN(C)c1nccc(-c2cnn3ncccc23)n1` has a remaining binding of 100% (binding; 1 µM).
`COc1cnc(Nc2cccc(S(N)(=O)=O)c2)nc1N1CCN(c2ccccc2)CC1` has a remaining binding of 100% (binding; competition with immobilised ligand; 1 µM).
`N#CC1(c2ccccn2)CCN(Cc2cc(C(=O)N3CCCC3)c(=O)n3ccccc23)CC1` has a remaining binding of 100% (cell-free assay; competition with immobilised ligand; 1 µM).
The remaining binding of `Nc1ncc2c(n1)-c1c([nH]c3ccc(C#CC4CC4)cc13)CCCC2` is reported as 75% (binding; competition with immobilised ligand; 1 µM).
`CC1=C(C#N)C(c2ccc3c(c2)c(NC(=O)c2ccccc2C)nn3C)C(C#N)=C(C)N1` has a remaining binding of 100% (binding; competition with immobilised ligand; 1 µM).
`Cc1cnc(Nc2ccc(C(=O)N3CCC(N4CCCC4)CC3)cc2)nc1-c1cc2ccccc2s1` gave a remaining binding of 100% (binding; competition with immobilised ligand; 1 µM).
The remaining binding of `CNC(=O)[C@@H]1CC[C@@H](n2c(-c3ccc4cnccc4c3)nc3ccc(C(=O)NCc4cccc(C(N)=O)c4)cc32)C1` is reported as 98% (binding; competition with immobilised ligand; 1 µM).
With `CCC(=O)N[C@H]1CC[C@@H](C(=O)N(C)c2ccc(-c3nc4ccccc4o3)cc2)C1` the remaining binding was 98% (cell-free assay; competition with immobilised ligand; 1 µM).
For `N[C@H]1CCN(c2nccc(-c3cnn4ncccc34)n2)C1`, the remaining binding was 100% (binding; 1 µM).
With `O=C(NCCCN1CCOCC1)c1ccc(Nc2nccc(-c3cc4ccccc4s3)n2)cc1` the remaining binding was 100% (binding; competition with immobilised ligand; 1 µM).
For `C[C@@H](c1cccc(C#N)c1)n1cc(Cl)cc(C(N)=O)c1=N`, the remaining binding was 100% (binding; competition with immobilised ligand; 1 µM).
With `C[C@H]1CCN(c2nccc(-c3cnn4ncccc34)n2)C1` the remaining binding was 100% (binding; 1 µM).
With `CNCc1ccccc1-c1csc([C@@H](C)Nc2nc(C)nc3cc(OC)c(OC)cc23)c1` the remaining binding was 47% (cell-free assay; competition with immobilised ligand; 1 µM).
`CN(c1nccc(-c2cnn3ncccc23)n1)C1CC1` has a remaining binding of 83% (binding; 1 µM).
With `COc1ncc2cc3ccccc3nc2c1C#N` the remaining binding was 96% (binding; competition with immobilised ligand; 5 µM).
`Cc1cnn2ncc(-c3ccnc(N(C)C)n3)c2c1` has a remaining binding of 80% (binding; 1 µM).
With `O=C(c1ccc(Nc2ncc(Cl)c(-c3ccc(Cl)s3)n2)cc1)N1CCC(N2CCCC2)CC1` the remaining binding was 100% (binding; competition with immobilised ligand; 1 µM).
`c1cncc(-c2cccc(Nc3nccc(NC4CCCCC4)n3)c2)c1` has a remaining binding of 100% (binding; competition with immobilised ligand; 10 µM).
With `CN(CCCC(F)(F)F)c1nccc(-c2cnn3ncccc23)n1` the remaining binding was 92% (binding; 1 µM).
